Key:
[1] = molecular target: T1, Plasmodium falciparum orotate phosphoribosyltransferase (PfOPRT) (Plasmodium falciparum, UniProt Q8I3Y0); assay: PfOPRT inhibition assay; type: biochemical
T1 sequence (Q8I3Y0 1-281): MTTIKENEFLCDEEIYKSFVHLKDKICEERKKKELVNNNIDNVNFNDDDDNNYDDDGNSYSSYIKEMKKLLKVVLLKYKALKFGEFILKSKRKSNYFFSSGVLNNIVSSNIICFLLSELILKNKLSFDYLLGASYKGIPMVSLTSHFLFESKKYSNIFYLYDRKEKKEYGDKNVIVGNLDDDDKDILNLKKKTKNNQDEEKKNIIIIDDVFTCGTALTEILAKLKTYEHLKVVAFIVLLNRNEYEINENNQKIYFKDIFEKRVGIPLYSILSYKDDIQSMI

[2] = molecular target: T2, human orotate phosphoribosyltransferase (HsOPRT) (Homo sapiens, UniProt P11172); assay: HsOPRT inhibition assay; type: biochemical; details: for inhibition of HsOPRT: at D-DIAB or L-DIAB concentrations of 200 μM
T2 sequence (P11172 1-214 limits assumed): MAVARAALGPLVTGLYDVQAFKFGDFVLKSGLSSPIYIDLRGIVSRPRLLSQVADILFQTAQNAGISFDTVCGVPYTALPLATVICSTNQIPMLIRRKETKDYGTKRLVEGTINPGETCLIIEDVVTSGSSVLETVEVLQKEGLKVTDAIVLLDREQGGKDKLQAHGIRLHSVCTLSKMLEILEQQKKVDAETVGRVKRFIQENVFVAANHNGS
Procedure, shortened: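 Human OPRT, 200 nM, at 25 °C in 50 mM Tris-HCl pH 8.0 with 5 mM MgCl₂. Substrates are 500 μM orotidine 5′-monophosphate and 1 mM pyrophosphate, with bis-phosphate iminoaltritol test compound present. Reaction followed by absorbance at 266 nm. Ki derived from initial rates measured in triplicate.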

[3] = molecular target: T3, Saccharomyces cerevisiae adenine phosphoribosyltransferase (ScAPRT) (Saccharomyces cerevisiae, UniProt P49435); assay: ScAPRT inhibition assay; type: biochemical
T3 sequence (P49435 1-187): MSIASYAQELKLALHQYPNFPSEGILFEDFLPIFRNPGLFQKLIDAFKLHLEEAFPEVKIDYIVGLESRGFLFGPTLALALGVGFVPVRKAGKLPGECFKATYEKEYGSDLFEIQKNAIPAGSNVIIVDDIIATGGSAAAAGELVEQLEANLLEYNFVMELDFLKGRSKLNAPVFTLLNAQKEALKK

[4] = molecular target: T3, Saccharomyces cerevisiae adenine phosphoribosyltransferase (ScAPRT); details: read-out: KM for PRPP (ScAPRT); previously reported substrate KM; cited from earlier work

Compound | selectivity for D-DIAB over L-DIAB in PfOPRT inhibition ([1]; ratio of Ki values, Table 1) [fold] | inhibition of HsOPRT [2] | Ki [3] [µM] | Ki [1] [µM] | Ki [2] [µM] | Km [4] [µM]
O=P(O)(O)OC[C@H]1N[C@H](COP(=O)(O)O)[C@@H](O)[C@@H]1O [D-DIAB, D-2,5-dideoxy-2,5-imino-altritol 1,6-bisphosphate] | 3 | no apparent inhibition |  |  |  | 
O=P(O)(O)OC[C@H]1N[C@H](COP(=O)(O)O)[C@@H](O)[C@H]1O (stereo in doubt) [L-DIAB, L-2,5-dideoxy-2,5-imino-altritol 1,6-bisphosphate] |  | no apparent inhibition | 14.9 ± 2.9 | 103 ± 17 | > 200 | 
O=P(O)(O)OC[C@H]1O[C@H](OP(=O)(O)OP(=O)(O)O)[C@H](O)[C@@H]1O [PRPP, 5-phospho-α-D-ribosyl 1-pyrophosphate] |  |  |  |  |  | 20

From publication PMC6568317 (ACS chemical biology, 2017)
